Experimental data reported in ChEMBL document CHEMBL1140685, “Synthesis and antitrichinellosis activity of some bis(benzimidazol-2-yl)amines” (2007).

Assays:
Assay type in all cases: functional
[1] = system: Trichinella spiralis; assay: Antitrichinellosis activity against Trichinella spiralis larvae at 50 ug/ml after 48 hrs by Campbell's method
In short: (§1)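 Encapsulated T. spiralis larvae were held at 150 per 1 ml physiological solution with compound dissolved in DMSO–water. Incubation was at 37 °C in a humid thermostatted chamber. Larval vitality was scored by stereomicroscope at 24 and 48 h after treatment.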

[2] = system: Trichinella spiralis; assay: Antitrichinellosis activity against Trichinella spiralis intestinal phase larvae in mouse at 100 mg/kg, po after 3 days
In short: (§2)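 White immature mice each infected with 150 Trichinella larvae, five mice per group. Oral dosing by thin metallic probe into the oesophagus as DMSO solution, once daily for 3 days starting on day 3 after infection. Controls were untreated mice and mice given albendazole at 100 mg/kg. Read-out was microscopic examination of small-intestine contents after autopsy for larvae.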

[3] = system: Trichinella spiralis; assay: Antitrichinellosis activity against Trichinella spiralis larvae at 50 ug/ml after 24 hrs by Campbell's method; in short: as §1
[4] = system: Trichinella spiralis; assay: Antitrichinellosis activity against Trichinella spiralis larvae at 200 ug/ml after 48 hrs by Campbell's method; in short: as §1
[5] = system: Trichinella spiralis; assay: Antitrichinellosis activity against Trichinella spiralis intestinal phase larvae in mouse at 50 mg/kg, po after 3 days; in short: as §2
[6] = system: Trichinella spiralis; assay: Antitrichinellosis activity against Trichinella spiralis larvae at 100 ug/ml after 48 hrs by Campbell's method; in short: as §1
[7] = system: Trichinella spiralis; assay: Antitrichinellosis activity against Trichinella spiralis larvae at 100 ug/ml after 24 hrs by Campbell's method; in short: as §1
[8] = system: Trichinella spiralis; assay: Antitrichinellosis activity against Trichinella spiralis larvae at 200 ug/ml after 24 hrs by Campbell's method; in short: as §1

Compound | Efficacy [1] [%] | Efficacy [2] [%] | Efficacy [3] [%] | Efficacy [4] [%] | Efficacy [5] [%] | Efficacy [6] [%] | Efficacy [7] [%] | Efficacy [8] [%]
CCn1c(Nc2nc3ccccc3n2CC)nc2ccccc21 | 66.3 | 100 | 45.8 | 98 | 100 | 97.5 | 92 | 94
Cn1c(Nc2nc3ccccc3n2C)nc2ccccc21 | 14 | – | 8.8 | 67.9 | – | 18.3 | 17.3 | 45.7
CCn1c(Nc2nc3ccccc3n2C)nc2ccccc21 | 65.3 | – | 35.3 | 84 | – | 73 | 65.7 | 76.3
CCCn1c(Nc2nc3ccccc3n2CC)nc2ccccc21 | 46 | 100 | 42 | 100 | 100 | 92.1 | 84 | 96
Cn1c(Nc2nc3ccccc3[nH]2)nc2ccccc21 | 17.2 | – | 9.1 | 58.3 | – | 28.3 | 13.5 | 30.2
CCCn1c(Nc2nc3ccccc3n2CCC)nc2ccccc21 | 58.6 | 100 | 45.9 | 100 | 100 | 95.3 | 81.2 | 100
CCn1c(Nc2nc3ccccc3[nH]2)nc2ccccc21 | 25.3 | – | 15.7 | 65 | – | 38.6 | 20 | 38.2
CCCSc1ccc2[nH]c(NC(=O)OC)nc2c1 [ALBENDAZOLE] | 14.8 | 100 | 10.6 | 17.4 | – | 15.1 | 10.7 | 13.3
CCCn1c(Nc2nc3ccccc3[nH]2)nc2ccccc21 | 20 | – | 12 | 78 | – | 34.5 | 17.6 | 67.7
CCCn1c(Nc2nc3ccccc3n2C)nc2ccccc21 | 43.4 | – | 33.3 | 88.4 | – | 80 | 73.8 | 80
